{"source": "ChEMBL document CHEMBL5661979", "about": "“Pharmacological inhibition of BMK1 suppresses tumor growth through promyelocytic leukemia protein” (Cancer Cell, 2010)", "key": {"[1]": {"target": "Tyrosine-protein kinase CSK (Homo sapiens, UniProt P41240)", "sequence (P41240 whole entry)": "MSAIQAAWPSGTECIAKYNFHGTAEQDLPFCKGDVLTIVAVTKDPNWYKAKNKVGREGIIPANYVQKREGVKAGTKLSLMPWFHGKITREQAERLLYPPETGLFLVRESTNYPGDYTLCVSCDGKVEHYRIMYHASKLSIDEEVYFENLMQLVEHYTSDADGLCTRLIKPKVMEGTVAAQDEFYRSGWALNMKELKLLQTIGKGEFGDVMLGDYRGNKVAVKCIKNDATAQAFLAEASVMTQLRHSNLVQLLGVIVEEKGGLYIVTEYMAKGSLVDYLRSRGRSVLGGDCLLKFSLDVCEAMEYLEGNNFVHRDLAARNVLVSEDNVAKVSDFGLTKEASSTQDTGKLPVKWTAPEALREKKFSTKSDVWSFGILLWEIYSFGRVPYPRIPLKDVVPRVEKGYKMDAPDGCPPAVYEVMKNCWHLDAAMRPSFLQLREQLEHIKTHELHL", "assay": "Inhibition of CSK in human HeLa cells lysate pre incubated for 15 mins followed by ATP acyl phosphate probe addition and measured after 10 mins by LC-MS/MS analysis", "assay_type": "subcellular"}, "[2]": {"target": "Mitogen-activated protein kinase 1 (Homo sapiens, UniProt P28482)", "sequence (P28482 whole entry)": "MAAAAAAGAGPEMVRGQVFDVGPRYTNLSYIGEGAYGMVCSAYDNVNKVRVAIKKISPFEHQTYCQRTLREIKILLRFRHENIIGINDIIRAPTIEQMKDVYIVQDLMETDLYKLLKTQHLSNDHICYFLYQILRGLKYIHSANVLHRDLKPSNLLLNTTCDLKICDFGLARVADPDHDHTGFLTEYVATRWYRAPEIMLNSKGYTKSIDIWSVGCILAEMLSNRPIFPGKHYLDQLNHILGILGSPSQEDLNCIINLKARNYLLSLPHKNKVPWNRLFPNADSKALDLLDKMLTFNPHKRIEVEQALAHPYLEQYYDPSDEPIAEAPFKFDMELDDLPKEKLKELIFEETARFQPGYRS", "assay": "Inhibition of ERK2 in human HeLa cells lysate pre incubated for 15 mins followed by ATP acyl phosphate probe addition and measured after 10 mins by LC-MS/MS analysis", "assay_type": "subcellular"}, "[3]": {"target": "Tyrosine-protein kinase JAK1 (Homo sapiens, UniProt P23458)", "sequence (P23458 whole entry, the tested form may be a part)": "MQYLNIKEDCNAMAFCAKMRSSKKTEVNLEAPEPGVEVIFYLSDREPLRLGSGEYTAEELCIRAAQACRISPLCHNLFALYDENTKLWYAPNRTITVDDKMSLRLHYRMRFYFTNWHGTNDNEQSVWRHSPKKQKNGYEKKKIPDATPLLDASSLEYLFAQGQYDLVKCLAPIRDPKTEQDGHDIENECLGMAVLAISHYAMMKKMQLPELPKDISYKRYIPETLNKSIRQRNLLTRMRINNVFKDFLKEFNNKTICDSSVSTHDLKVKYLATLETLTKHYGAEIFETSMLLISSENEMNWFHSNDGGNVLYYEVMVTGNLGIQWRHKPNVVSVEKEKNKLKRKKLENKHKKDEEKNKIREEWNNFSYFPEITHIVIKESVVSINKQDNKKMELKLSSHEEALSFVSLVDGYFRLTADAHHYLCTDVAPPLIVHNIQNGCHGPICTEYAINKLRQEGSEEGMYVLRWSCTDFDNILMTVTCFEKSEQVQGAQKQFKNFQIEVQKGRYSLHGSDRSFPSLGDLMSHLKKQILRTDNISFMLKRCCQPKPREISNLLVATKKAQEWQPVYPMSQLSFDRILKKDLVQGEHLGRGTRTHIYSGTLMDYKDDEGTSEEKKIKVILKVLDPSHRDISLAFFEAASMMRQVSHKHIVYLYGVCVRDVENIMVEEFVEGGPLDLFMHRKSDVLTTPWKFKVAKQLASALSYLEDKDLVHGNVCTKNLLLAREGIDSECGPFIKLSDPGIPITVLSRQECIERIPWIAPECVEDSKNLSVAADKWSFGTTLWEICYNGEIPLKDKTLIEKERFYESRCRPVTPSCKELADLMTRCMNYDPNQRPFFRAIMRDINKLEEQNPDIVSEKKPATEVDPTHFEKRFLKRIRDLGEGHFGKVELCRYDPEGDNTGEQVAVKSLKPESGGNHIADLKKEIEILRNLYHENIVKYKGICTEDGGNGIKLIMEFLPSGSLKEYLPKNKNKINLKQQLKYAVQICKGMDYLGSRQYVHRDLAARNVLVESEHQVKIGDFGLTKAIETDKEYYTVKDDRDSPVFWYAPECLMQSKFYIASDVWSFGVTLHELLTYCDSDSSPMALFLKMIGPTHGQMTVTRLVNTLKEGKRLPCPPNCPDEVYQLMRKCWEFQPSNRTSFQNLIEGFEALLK", "assay": "Inhibition of JAK1 domain 2 in human HeLa cells lysate pre incubated for 15 mins followed by ATP acyl phosphate probe addition and measured after 10 mins by LC-MS/MS analysis", "assay_type": "subcellular"}, "[4]": {"target": "Dual specificity mitogen-activated protein kinase kinase 6 (Homo sapiens, UniProt P52564)", "sequence (P52564 whole entry)": "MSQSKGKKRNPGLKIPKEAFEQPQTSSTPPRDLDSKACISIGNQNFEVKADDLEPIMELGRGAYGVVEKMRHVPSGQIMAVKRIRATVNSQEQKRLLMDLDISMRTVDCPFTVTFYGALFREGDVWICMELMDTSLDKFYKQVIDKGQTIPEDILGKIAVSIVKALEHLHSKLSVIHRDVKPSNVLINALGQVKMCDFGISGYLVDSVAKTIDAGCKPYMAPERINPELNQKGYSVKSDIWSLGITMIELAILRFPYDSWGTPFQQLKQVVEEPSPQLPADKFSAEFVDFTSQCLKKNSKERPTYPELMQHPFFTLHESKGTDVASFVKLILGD", "assay": "Inhibition of MAP2K6 in human HeLa cells lysate pre incubated for 15 mins followed by ATP acyl phosphate probe addition and measured after 10 mins by LC-MS/MS analysis", "assay_type": "subcellular"}, "[5]": {"assay": "Inhibition of Wnk1/2/4 in human HeLa cells lysate pre incubated for 15 mins followed by ATP acyl phosphate probe addition and measured after 10 mins by LC-MS/MS analysis", "assay_type": "subcellular"}, "[6]": {"target": "5'-AMP-activated protein kinase catalytic subunit alpha-2 (Homo sapiens, UniProt P54646)", "sequence (P54646 whole entry)": "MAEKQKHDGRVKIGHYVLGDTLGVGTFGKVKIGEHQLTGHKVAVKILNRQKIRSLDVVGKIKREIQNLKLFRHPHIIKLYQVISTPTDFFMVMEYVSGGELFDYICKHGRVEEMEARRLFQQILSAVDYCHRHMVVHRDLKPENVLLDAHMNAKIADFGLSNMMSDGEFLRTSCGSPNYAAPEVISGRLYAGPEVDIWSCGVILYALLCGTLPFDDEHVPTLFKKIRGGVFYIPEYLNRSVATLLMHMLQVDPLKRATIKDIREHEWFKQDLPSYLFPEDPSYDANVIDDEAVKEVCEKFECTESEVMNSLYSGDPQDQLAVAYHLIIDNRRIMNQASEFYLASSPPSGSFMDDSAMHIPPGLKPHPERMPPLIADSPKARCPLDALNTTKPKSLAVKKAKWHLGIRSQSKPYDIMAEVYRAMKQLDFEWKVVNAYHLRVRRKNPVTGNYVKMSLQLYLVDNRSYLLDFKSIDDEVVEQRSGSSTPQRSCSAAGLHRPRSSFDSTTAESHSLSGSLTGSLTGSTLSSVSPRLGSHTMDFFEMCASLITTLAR", "assay": "Inhibition of AMPKalpha2 in human HeLa cells lysate pre incubated for 15 mins followed by ADP acyl phosphate probe addition and measured after 10 mins by LC-MS/MS analysis", "assay_type": "subcellular", "in_short": "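HeLa cell lysates (5 mg/mL total protein) were preincubated with inhibitor at 0, 0.8, 2, 10 or 50 μM for 15 min. ATP or ADP acylphosphate probe was then added (5 μM final) for 10 min, and reactions were stopped with urea. Up to four fragment ions per kinase probe-peptide were quantified by targeted MS. % inhibition was taken relative to untreated lysate. Run in duplicate.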"}, "[7]": {"target": "T1, Cyclin-dependent kinase 16 (Homo sapiens, UniProt Q00536)", "T1 sequence (Q00536 whole entry)": "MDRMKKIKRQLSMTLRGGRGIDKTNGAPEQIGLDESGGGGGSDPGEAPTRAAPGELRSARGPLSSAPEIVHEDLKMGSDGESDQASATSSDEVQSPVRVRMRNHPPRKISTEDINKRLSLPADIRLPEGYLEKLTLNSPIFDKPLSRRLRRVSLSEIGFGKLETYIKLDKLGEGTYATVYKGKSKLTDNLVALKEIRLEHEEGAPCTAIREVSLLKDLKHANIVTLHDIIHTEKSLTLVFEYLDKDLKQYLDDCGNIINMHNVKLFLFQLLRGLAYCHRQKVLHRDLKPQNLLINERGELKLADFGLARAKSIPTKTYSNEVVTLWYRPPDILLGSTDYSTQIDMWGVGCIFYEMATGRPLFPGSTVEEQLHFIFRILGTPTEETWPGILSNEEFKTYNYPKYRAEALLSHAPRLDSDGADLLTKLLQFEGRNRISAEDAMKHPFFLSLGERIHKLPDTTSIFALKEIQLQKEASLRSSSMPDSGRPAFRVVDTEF", "assay": "Inhibition of PCTAIRE1 in human HeLa cells lysate pre incubated for 15 mins followed by ADP acyl phosphate probe addition and measured after 10 mins by LC-MS/MS analysis", "assay_type": "subcellular"}, "[8]": {"target": "Serine/threonine-protein kinase/endoribonuclease IRE1 (Homo sapiens, UniProt O75460)", "assay": "Inhibition of IRE1 in human HeLa cells lysate at 50 uM pre incubated for 15 mins followed by ADP acyl phosphate probe addition and measured after 10 mins by LC-MS/MS analysis relative to control", "assay_type": "subcellular", "settings": "time 25.0 min"}, "[9]": {"assay": "Inhibition of CDK5/PRKX/PRKY in human HeLa cells lysate at 10 uM pre incubated for 15 mins followed by ADP acyl phosphate probe addition and measured after 10 mins by LC-MS/MS analysis relative to control", "settings": "25 min, condition cancer", "in_short": "(§1)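 KiNativ profiling in HeLa lysate (5 mg/mL total protein). Lysate incubated 15 min with inhibitor at 50, 10, 2, 0.8 or 0 μM. ATP or ADP acylphosphate probe then added (5 μM final) and reacted 10 min. Reaction stopped with urea and analysed by targeted MS, using up to four fragment ions per kinase peptide-probe conjugate. % inhibition taken against untreated lysate. Run in duplicate.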"}, "[10]": {"target": "T1, Cyclin-dependent kinase 16", "assay": "Inhibition of PCTAIRE1 in human HeLa cells lysate at 2 uM pre incubated for 15 mins followed by ADP acyl phosphate probe addition and measured after 10 mins by LC-MS/MS analysis relative to control", "assay_type": "subcellular", "settings": "time 25.0 min"}, "[11]": {"assay": "Inhibition of MAP3K2/MAP3K3 in human HeLa cells lysate at 2 uM pre incubated for 15 mins followed by ADP acyl phosphate probe addition and measured after 10 mins by LC-MS/MS analysis relative to control", "settings": "25 min, condition cancer"}, "[12]": {"target": "Peripheral plasma membrane protein CASK (Homo sapiens) (UniProt O14936)", "assay": "Inhibition of CASK in human HeLa cells lysate at 2 uM pre incubated for 15 mins followed by ADP acyl phosphate probe addition and measured after 10 mins by LC-MS/MS analysis relative to control", "assay_type": "subcellular", "settings": "time 25.0 min", "in_short": "as §1"}, "[13]": {"target": "Mitogen-activated protein kinase kinase kinase 20 (Homo sapiens, UniProt Q9NYL2)", "sequence (Q9NYL2 2-800 limits assumed)": "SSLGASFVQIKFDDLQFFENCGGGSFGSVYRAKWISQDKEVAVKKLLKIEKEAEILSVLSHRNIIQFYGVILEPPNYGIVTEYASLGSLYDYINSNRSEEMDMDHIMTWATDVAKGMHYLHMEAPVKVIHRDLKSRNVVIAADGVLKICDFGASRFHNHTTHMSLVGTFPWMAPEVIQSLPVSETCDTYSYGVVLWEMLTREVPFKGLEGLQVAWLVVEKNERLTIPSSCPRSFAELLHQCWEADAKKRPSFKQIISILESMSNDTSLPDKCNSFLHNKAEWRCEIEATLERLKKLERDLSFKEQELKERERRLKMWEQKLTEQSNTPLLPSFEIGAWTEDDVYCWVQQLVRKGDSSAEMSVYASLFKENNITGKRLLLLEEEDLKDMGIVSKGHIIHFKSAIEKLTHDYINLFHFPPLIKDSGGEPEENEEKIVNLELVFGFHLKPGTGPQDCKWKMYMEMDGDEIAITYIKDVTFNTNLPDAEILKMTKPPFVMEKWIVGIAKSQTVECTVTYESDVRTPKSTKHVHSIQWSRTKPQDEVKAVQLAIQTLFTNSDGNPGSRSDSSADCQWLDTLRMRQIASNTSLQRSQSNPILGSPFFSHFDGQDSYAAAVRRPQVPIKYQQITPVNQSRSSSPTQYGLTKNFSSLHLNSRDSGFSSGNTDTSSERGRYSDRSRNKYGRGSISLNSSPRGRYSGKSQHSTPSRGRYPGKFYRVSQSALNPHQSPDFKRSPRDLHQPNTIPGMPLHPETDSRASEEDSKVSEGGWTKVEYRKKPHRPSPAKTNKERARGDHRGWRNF", "assay": "Inhibition of ZAK in human HeLa cells lysate at 50 uM pre incubated for 15 mins followed by ATP acyl phosphate probe addition and measured after 10 mins by LC-MS/MS analysis relative to control", "assay_type": "subcellular", "settings": "time 25.0 min"}, "[14]": {"target": "Cyclin-dependent kinase 2 (Homo sapiens, UniProt P24941)", "assay": "Inhibition of CDK2 K1 site in human HeLa cells lysate at 10 uM pre incubated for 15 mins followed by ATP acyl phosphate probe addition and measured after 10 mins by LC-MS/MS analysis relative to control", "assay_type": "subcellular", "settings": "time 25.0 min", "in_short": "as §1"}, "[15]": {"target": "T2, Serine/threonine-protein kinase Sgk3 (Homo sapiens) (UniProt Q96BR1)", "T2 sequence (whole entry)": "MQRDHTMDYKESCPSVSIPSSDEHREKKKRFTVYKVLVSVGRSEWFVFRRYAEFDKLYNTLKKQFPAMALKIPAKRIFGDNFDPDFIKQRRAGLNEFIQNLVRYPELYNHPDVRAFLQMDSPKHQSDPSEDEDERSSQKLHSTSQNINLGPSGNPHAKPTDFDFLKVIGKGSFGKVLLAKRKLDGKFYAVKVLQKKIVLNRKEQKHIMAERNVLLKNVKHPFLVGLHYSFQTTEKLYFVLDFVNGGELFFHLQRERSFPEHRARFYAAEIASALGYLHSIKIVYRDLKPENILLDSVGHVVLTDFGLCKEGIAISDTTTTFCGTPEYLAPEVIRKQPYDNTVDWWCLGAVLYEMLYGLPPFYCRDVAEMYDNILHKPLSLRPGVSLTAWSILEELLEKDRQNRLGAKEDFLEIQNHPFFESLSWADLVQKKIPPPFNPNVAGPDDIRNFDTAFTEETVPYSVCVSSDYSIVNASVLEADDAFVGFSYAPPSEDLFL", "assay": "Inhibition of SGK3 in human HeLa cells lysate at 2 uM pre incubated for 15 mins followed by ATP acyl phosphate probe addition and measured after 10 mins by LC-MS/MS analysis relative to control", "assay_type": "subcellular", "settings": "time 25.0 min"}, "[16]": {"assay": "Clearance in Sprague-Dawley rat at 1 mg/kg, iv measured up to 8 hrs by LC-MS/MS analysis", "assay_type": "ADME, organism-based", "settings": "in vivo", "in_short": "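Sprague-Dawley rats given one intravenous dose or one oral dose of 2 mg/kg. Plasma drug concentrations were followed over time, with samples taken out to 8 hr after dosing. PK parameters (clearance, volume of distribution, half-life, oral bioavailability, Cmax) were calculated from these concentration–time data.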"}, "[17]": {"assay": "Toxicity in C57Bl/6 mouse assessed as effect on calcium level at 50 mg/kg, ip for 14 days (reference value: 9.9 mg/dl)", "assay_type": "organism-based", "settings": "in vivo, 336 h, time 14 day"}}}
{"compound": "CCOc1cc(N2CCC(O)CC2)ccc1Nc1ncc2c(n1)N(C)c1ccccc1C(=O)N2C", "values": [{"measurement": "IC50", "setting": "[1]", "value": "> 50", "unit": "µM"}, {"measurement": "IC50", "setting": "[2]", "value": "> 50", "unit": "µM"}, {"measurement": "IC50", "setting": "[3]", "value": "> 50", "unit": "µM"}, {"measurement": "IC50", "setting": "[4]", "value": "> 50", "unit": "µM"}, {"measurement": "IC50", "setting": "[5]", "value": "> 50", "unit": "µM"}, {"measurement": "IC50", "setting": "[6]", "value": "> 50", "unit": "µM"}, {"measurement": "IC50", "setting": "[7]", "value": "> 50", "unit": "µM"}, {"measurement": "inhibition", "setting": "[8]", "value": 6.2, "unit": "%"}, {"measurement": "inhibition at 10 µM", "setting": "[9]", "value": -0.1, "unit": "%"}, {"measurement": "inhibition", "setting": "[10]", "value": 17.5, "unit": "%"}, {"measurement": "inhibition at 2 µM", "setting": "[11]", "value": 4.6, "unit": "%"}, {"measurement": "inhibition", "setting": "[12]", "value": 12.1, "unit": "%"}, {"measurement": "inhibition", "setting": "[13]", "value": 33.3, "unit": "%"}, {"measurement": "inhibition", "setting": "[14]", "value": -9.1, "unit": "%"}, {"measurement": "inhibition", "setting": "[15]", "value": 15.9, "unit": "%"}, {"measurement": "clearance", "setting": "[16]", "value": 26, "unit": "mL/min/kg"}, {"measurement": "Activity", "setting": "[17]", "value": 9.1, "unit": "mg/dL"}]}
